In general, IC50 refers to the midpoint of a concentration-inhibition curve.

SMILES strings stand for the structures. The source made the active and inactive calls. The calls are words filed in the database; no cut-off is given here.

One series relates to HCT-116. As to the kind of experiment: Cytotoxicity against human HCT-116 cells assessed as reduction in cell viability incubated for 30 mins by methylene blue staining based analysis. The note with it: HCT-116, 0.5 h.
For series [1], the system named is NCI-H522. As to the kind of experiment: Cytotoxicity against human NCI-H522 cells assessed as reduction in cell viability incubated for 30 mins by methylene blue staining based analysis. The following applies: NCI-H522, 0.5 h.
In series [2] the test system is NCI-H522. As to the kind of experiment: Induction of cell cycle arrest in human NCI-H522 cells assessed as accumulation at G1 phase 5 uM incubated for 24 to 72 hrs by PI staining based flow cytometric analysis. The class given is functional. The following applies: time lower […], time upper […].
In series [3] the test system is NCI-H522. Nature of the series: Induction of cell cycle arrest in human NCI-H522 cells assessed as accumulation at G2/M phase 5 uM incubated for 24 to 72 hrs by PI staining based flow cytometric analysis. In kind it is functional. The following applies: time lower […], time upper […]. On the technique in general: A flow cytometer gives signals particle by particle.

Series [4] has as its system NCI-H522. Nature of the series: Induction of cell cycle arrest in human NCI-H522 cells assessed as accumulation at S phase 5 uM incubated for 24 to 72 hrs by PI staining based flow cytometric analysis. In kind it is functional. The note with it: time lower […], time upper […].
The subject of series [5] is NCI-H522. Nature of the series: Cytotoxicity against human NCI-H522 cells assessed as reduction in cell survival at 1 to 5 uM incubated for 3 days in presence of 2-Bromo-N-(7-(hydroxyamino)-7-oxoheptyl)thiazole-4-carboxamide by methylene blue staining based analysis. In kind it is functional. The following applies: dose 1-5 µM, time 3.0 day. The method, boiled down: (§1)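 Cells (5000/well, n = 3, DMEM with 10% serum, 37 °C, 5% CO2) were treated the day after plating and kept for three days. […] Survival was expressed relative to DMSO.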

For series [6], the system named is NCI-H522. As to the kind of experiment: Cytotoxicity against human NCI-H522 cells assessed as reduction in cell survival at 1 to 5 uM incubated for 3 days in presence of ferroptosis inhibitor, liproxstatin-1 by methylene blue staining based analysis. The class given is functional. The note with it: dose 1-5 µM, time 3.0 day.
Series [7] in a line: Neurotoxicity in human SH-SY5Y cells assessed as decrease in cell viability at 1.665 to 6.665 uM incubated for 3 days. The note with it: 72 h, dose 1.665-6.665 µM, time 3 day. The class given is toxicity, cell-based. Put shortly:
(§2)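 SH-SY5Y cells were grown on poly-D-lysine in DMEM/F12 with 10% FBS and seeded at 15,000/well 36 h before dosing, with DMSO as vehicle. Viability was read by MTT: 2 h at 37 °C, then solubilization for 1 h and absorbance at 570. Data are triplicates from three separate experiments.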

The target in the next series is Histone deacetylase 1 (Homo sapiens, UniProt Q13547). As to the kind of experiment: Inhibition of full length his6/FLAG-tagged human recombinant HDAC1(1 to 482 residues) expressed in Sf9 insect cells.
Histone deacetylase 1, sequence (Q13547 whole entry, the tested form may be a part): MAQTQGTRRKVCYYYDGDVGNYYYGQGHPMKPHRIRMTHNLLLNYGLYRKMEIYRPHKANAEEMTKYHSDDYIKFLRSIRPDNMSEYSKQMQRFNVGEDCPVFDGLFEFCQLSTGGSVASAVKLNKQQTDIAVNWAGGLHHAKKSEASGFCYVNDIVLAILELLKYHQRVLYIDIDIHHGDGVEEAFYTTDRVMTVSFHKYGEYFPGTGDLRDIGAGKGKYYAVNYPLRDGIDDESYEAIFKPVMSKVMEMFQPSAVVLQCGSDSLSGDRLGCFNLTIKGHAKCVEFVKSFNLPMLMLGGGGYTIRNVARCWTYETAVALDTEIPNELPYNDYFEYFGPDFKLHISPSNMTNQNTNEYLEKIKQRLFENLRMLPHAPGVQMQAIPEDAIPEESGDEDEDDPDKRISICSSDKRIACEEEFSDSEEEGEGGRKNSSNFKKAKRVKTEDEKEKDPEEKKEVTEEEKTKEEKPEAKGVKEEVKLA
For series [8], the target named is T1, Protein deacetylase HDAC6 (Homo sapiens, UniProt Q9UBN7).
T1 sequence (Q9UBN7 whole entry): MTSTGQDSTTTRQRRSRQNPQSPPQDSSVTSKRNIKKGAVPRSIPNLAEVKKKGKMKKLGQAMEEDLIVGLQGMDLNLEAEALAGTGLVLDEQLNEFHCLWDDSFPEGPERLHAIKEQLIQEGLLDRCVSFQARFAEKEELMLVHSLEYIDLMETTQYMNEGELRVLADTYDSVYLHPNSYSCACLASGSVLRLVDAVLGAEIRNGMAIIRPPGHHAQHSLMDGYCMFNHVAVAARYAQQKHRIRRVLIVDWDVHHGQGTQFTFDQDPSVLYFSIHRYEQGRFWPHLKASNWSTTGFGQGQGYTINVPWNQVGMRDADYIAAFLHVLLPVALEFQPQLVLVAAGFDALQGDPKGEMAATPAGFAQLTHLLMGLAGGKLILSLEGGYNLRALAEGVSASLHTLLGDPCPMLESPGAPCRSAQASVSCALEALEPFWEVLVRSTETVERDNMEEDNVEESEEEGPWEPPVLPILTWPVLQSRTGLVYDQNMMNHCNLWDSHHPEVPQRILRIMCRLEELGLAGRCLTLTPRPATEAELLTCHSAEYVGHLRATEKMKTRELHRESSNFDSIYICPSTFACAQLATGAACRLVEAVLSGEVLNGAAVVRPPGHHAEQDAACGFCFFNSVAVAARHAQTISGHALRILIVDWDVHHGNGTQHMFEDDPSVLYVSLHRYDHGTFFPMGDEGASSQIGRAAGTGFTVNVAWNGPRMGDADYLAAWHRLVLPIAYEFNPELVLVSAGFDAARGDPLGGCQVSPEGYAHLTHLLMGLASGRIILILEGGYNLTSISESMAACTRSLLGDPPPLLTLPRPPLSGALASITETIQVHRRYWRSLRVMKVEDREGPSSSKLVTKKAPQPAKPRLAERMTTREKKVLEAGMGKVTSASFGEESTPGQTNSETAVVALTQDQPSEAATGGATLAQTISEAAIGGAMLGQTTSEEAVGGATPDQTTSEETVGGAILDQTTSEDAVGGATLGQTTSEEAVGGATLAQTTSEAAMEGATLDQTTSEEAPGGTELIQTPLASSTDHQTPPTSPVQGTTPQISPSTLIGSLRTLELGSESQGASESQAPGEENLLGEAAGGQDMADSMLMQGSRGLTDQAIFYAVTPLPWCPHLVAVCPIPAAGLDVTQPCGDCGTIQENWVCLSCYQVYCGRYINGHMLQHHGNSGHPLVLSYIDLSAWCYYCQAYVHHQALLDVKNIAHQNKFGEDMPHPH
As to the kind of experiment: Inhibition of full length C-terminal FLAG-tagged human recombinant HDAC6 expressed inSf9 insect cells. On the set-up: species or system Sf9.

Another series deals with Histone deacetylase 3 (Homo sapiens, UniProt O15379). As to the kind of experiment: Inhibition of full length C-terminal his6/FLAG-tagged human recombinant HDAC3 ([…]) expressed in Sf9 insect cells.
Histone deacetylase 3, sequence (O15379 whole entry): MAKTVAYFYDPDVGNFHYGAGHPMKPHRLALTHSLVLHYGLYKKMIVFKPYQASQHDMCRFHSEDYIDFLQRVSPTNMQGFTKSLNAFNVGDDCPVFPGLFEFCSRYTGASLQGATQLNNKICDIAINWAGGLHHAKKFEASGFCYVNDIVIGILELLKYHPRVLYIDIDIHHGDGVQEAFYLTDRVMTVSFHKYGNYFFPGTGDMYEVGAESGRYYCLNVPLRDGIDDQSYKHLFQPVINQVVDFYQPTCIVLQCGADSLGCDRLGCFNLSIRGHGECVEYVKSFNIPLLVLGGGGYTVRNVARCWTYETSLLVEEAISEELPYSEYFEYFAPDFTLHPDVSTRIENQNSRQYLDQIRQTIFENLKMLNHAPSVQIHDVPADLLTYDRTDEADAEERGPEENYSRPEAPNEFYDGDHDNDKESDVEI
Another series addresses T2, Histone deacetylase 8 (Homo sapiens, UniProt Q9BY41).
T2 sequence (Q9BY41 whole entry): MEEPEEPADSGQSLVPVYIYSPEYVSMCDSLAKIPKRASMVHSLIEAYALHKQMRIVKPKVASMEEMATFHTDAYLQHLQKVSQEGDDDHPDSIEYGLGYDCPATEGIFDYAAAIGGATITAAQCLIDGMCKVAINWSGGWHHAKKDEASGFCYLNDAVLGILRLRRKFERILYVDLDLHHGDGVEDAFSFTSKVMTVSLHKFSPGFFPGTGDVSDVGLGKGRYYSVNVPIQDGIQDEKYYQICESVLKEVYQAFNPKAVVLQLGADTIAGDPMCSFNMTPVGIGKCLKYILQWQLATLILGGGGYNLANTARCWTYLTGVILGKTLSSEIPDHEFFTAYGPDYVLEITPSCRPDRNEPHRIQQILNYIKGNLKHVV
Nature of the series: Inhibition of full length C-terminal his-tagged human recombinant HDAC8 expressed in Sf9 insect cells.

For series [9], the system named is NCI-H522. Nature of the series: Induction of ferroptosis in human NCI-H522 cells assessed as induction of lipid peroxidase accumulation at 10 uM incubated for 4 days in presence of Lipoxstatin-1 by C11-BODIPY-581/591 staining based flow cytometry analysis. The class given is functional, cell-based.
A short description of series [10]: Cytotoxicity against human WI-38 cells assessed as reduction in cell survival incubated for 30 mins by methylene blue staining based analysis.
The subject of series [11] is NCI-H522. Nature of the series: Induction of ferroptosis in human NCI-H522 cells assessed as viability at 20 uM incubated after 8 to 12 hrs by microscopic analysis. In kind it is functional, cell-based. The following applies: time lower 8.0 hrs, time upper […]. The method, boiled down: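 Time-lapse imaging used NCI-H522 cells adhered overnight and equilibrated to 10% CO2, held in sealed flasks on a 37 °C stage. Frames were taken every 12 min, 300 in total, with a ×40 objective. For Kaplan–Meier curves, at least 100 cells were scored, with death counted per 1 h or 0.2 h interval.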

For another series, the target named is Histone deacetylase 2 (Homo sapiens, UniProt Q92769).
Histone deacetylase 2, sequence (Q92769 whole entry): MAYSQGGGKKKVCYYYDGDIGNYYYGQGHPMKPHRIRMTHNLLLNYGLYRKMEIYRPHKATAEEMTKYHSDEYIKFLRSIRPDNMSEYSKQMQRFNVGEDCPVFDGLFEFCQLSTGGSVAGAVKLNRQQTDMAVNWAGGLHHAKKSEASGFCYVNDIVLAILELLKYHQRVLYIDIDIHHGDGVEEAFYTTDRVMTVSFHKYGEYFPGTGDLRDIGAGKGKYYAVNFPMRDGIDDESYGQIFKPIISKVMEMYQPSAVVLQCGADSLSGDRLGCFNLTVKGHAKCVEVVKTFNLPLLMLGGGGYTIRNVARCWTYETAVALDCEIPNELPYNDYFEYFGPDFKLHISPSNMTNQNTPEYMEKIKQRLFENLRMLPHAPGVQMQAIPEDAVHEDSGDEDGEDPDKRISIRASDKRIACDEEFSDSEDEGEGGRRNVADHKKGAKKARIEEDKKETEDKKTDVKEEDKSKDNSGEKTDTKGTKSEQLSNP
For series [12], the system named is NCI-H522. As to the kind of experiment: Cytotoxicity against human NCI-H522 cells assessed as reduction in cell survival at […] incubated for 3 days by methylene blue staining based analysis. The class given is functional. The note with it: dose 2.5 µM, time 3.0 day.
For another series, the target named is Histone deacetylase 4 (Homo sapiens, UniProt P56524). As to the kind of experiment: Inhibition of […] N-terminal GST/C-terminal his-tagged human recombinant HDAC4 (627 to 1084 residues) expressed in Sf9 insect cells.
Histone deacetylase 4, sequence (P56524 whole entry, the tested form may be a part): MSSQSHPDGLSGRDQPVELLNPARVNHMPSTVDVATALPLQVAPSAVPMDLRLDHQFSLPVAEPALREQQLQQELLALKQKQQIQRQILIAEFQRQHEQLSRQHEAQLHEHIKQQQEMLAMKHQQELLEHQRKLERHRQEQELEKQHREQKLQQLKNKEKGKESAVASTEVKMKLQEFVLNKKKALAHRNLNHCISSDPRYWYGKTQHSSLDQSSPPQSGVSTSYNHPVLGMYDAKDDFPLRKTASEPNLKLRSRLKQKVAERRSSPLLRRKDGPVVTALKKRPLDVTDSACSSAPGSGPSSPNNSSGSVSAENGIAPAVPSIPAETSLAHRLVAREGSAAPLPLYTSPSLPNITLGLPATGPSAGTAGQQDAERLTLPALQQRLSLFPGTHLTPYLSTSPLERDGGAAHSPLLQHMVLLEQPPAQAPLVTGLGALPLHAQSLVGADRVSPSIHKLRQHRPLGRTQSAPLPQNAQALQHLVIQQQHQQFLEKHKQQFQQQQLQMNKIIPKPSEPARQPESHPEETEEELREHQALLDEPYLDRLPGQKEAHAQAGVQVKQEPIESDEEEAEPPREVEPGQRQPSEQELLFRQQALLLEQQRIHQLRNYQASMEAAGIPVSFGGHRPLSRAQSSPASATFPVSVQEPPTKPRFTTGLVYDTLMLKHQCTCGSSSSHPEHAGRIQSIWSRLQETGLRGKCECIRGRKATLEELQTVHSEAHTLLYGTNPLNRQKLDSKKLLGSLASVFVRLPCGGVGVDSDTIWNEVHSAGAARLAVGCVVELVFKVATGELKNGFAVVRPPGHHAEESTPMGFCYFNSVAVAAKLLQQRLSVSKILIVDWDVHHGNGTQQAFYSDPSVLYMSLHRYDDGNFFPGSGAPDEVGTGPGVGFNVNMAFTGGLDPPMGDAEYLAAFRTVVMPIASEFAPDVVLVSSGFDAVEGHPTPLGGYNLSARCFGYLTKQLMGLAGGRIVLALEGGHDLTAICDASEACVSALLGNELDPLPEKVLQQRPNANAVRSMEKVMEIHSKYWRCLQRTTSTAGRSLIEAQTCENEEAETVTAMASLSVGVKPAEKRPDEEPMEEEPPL
Series [13] can be described thus: Neurotoxicity in human SH-SY5Y cells assessed as decrease in cell viability at 20 to 80 uM incubated for 3 days. The following applies: 72 h, dose 20-80 µM, time 3 day. In kind it is toxicity, cell-based. Put shortly: as §2
Series [14] concerns NCI-H522. Nature of the series: Cytotoxicity against human NCI-H522 cells assessed as reduction in cell survival at 1 to 5 uM incubated for 3 days in presence of Methyl 7-(2-ethynylthiazole-4-carboxamido)heptanoate by methylene blue staining based analysis. The class given is functional. The note with it: dose 1-5 µM, time 3.0 day. Put shortly: as §1
Series [15] is described as follows: Neurotoxicity in human SH-SY5Y cells assessed as decrease in cell viability at 6.665 uM incubated for 3 days. The class given is toxicity, cell-based. The following applies: 72 h, time 3 day. The method, boiled down: as §2
The target of series [16] is Protein deacetylase HDAC6 (Homo sapiens) (UniProt Q9UBN7). Nature of the series: Inhibition of HDAC6 in human NCI-H522 cells assessed as increase in acetylation of tubulin at 5 uM measured for 3 days by Western blot analysis. The class given is cell-based. The note with it: time 3.0 day.

With `C#Cc1nc(C=CCCCCCC(=O)NO)cs1`, the half-maximal inhibitory concentration (IC50) in the series on HCT-116 stood at 3420 nM; in the series on NCI-H522 [1], 1670 nM.

For `O=C(CCCCCCC(=O)Nc1ccccc1)NO` [VORINOSTAT], the outcome with NCI-H522 [2], in the series on NCI-H522 [3] and in the series with NCI-H522 [4] was Active.

On to `C#Cc1nc(C(=O)NCCCCCCC(=O)OC)cs1`, for which the outcome with NCI-H522 [5] and in the series with NCI-H522 [6] was Active. Moreover, the Activity result in series [7] is on record as “Toxic”.

With `C#Cc1nc(/C=C\CCCCCC(=O)NO)cs1`, the IC50 came out at 130 nM on Histone deacetylase 1; 25 nM in [8]; 300 nM at Histone deacetylase 3; 1190 nM in the series with HCT-116; 470 nM on Histone deacetylase 8; 1070 nM in the series on NCI-H522 [1]. For the same compound, in the series on NCI-H522 [6], the result was Active.

Turning to `C#Cc1nc(C2=C(C)[C@@H](O)CC2)cs1`, the result with NCI-H522 [9] and in the series with NCI-H522 [11] was Active. Moreover, the IC50 at 30 min in series [10] was 15100 nM.

In the case of `C#Cc1nc(/C=C/C=C/C(=O)NO)cs1`, the IC50 is 1000 nM on Histone deacetylase 1; 1200 nM on Histone deacetylase 2; 160 nM in series [8]; 3100 nM at Histone deacetylase 3; 2100 nM on Histone deacetylase 4; 670 nM on Histone deacetylase 8. In addition, the outcome with NCI-H522 [12] was Active.

Regarding `C#Cc1nc(/C=C\CCCCCC(=O)OCC)cs1`, the result in the series on NCI-H522 [6] was Active.

`C#Cc1nc(/C=C/CCCCCC(=O)NO)cs1`: the concentration for half-maximal inhibition (IC50) on Histone deacetylase 1 stood at 72 nM; in series [8] it was 10 nM; at Histone deacetylase 3 it was 91 nM; with HCT-116, 4960 nM; at Histone deacetylase 4 it was 8600 nM; on Histone deacetylase 8 it was 270 nM. For the same compound, the concentration for half-maximal inhibition (IC50) with NCI-H522 [1] came out at 1590 nM.

`O=C(CCCCCCNC(=O)c1csc(Br)n1)NO`: the Activity result in series [13] and in [15] was “Toxic” in each case. The outcome in the series with NCI-H522 [14] and in the series with NCI-H522 [6] was Active.

With `C#Cc1nc(/C=C/C(=O)NO)cs1`, the IC50 at Histone deacetylase 1 was 890 nM; at Histone deacetylase 2 it was 1700 nM; in series [8], 160 nM; on Histone deacetylase 3, 1100 nM; on Histone deacetylase 8 it was 1800 nM. The inhibition entry in series [16] was “Active”.

On to `O=C(CCCCC/C=C\c1csc(Br)n1)NO`, for which the result in the series on NCI-H522 [6] was Active.

The values are drawn from ChEMBL document CHEMBL5096224, “First-in-Class Dual Mechanism Ferroptosis-HDAC Inhibitor Hybrids” (J Med Chem, 2022).
